From ChEMBL document CHEMBL2069265, “Synthesis and biological evaluation of optically active conjugated γ- and δ-lactone derivatives” (2012)
Values after ≈ are worked out from the molar mass of the structure shown. Active and inactive are the calls of the source. No cut-off for these calls is given here.

Legend:
[1] = tested on: Candida albicans; experiment: Antifungal activity against Candida albicans ATCC 10231 at 10 to 100 mg/ml after 24 hrs by disc diffusion method; format: functional
How it was run: (§1)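 Modified disc diffusion: LB agar plates seeded at 10^6 cells/mL; 6 mm filter discs soaked in 50 µL of compound at 10–100 mg/mL in DMSO or methanol, placed on plates, 37 °C for 24 h. Inhibition zone ≥7 mm scored susceptible. Solvent discs tested; positive controls gentamicine, streptomycine or nystatin discs at 10 mg/mL.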

[2] = tested on: Staphylococcus aureus; experiment: Antibacterial activity against Staphylococcus aureus ATCC 6538 after 24 hrs; format: functional
[3] = tested on: Escherichia coli; experiment: Antibacterial activity against Escherichia coli ATCC 3509 after 24 hrs; format: functional
[4] = tested on: Bacillus subtilis; experiment: Antibacterial activity against Bacillus subtilis ATCC 6633 at 10 to 100 mg/ml after 24 hrs by disc diffusion method; format: functional; how it was run: as §1
[5] = tested on: Staphylococcus aureus; experiment: Antibacterial activity against Staphylococcus aureus ATCC 6538 at 10 to 100 mg/ml after 24 hrs by disc diffusion method; format: functional; how it was run: as §1
[6] = tested on: Pseudomonas aeruginosa; experiment: Antibacterial activity against Pseudomonas aeruginosa ATCC 9027 at 10 to 100 mg/ml after 24 hrs by disc diffusion method; format: functional, organism-based; how it was run: as §1
[7] = tested on: Escherichia coli; experiment: Antibacterial activity against Escherichia coli ATCC 3509 at 10 to 100 mg/ml after 24 hrs by disc diffusion method; format: functional; how it was run: as §1
[8] = tested on: Radical scavenging activity; experiment: Antioxidant activity assessed as DPPH radical scavenging activity at 11 uM; format: functional
How it was run: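 DPPH radical scavenging at 11 µM compound in methanol, absorbance at 517 nm; % scavenging calculated from control versus sample A517. Alpha tocopherol control; mean ± SD of three parallel measurements.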

[9] = tested on: Pseudomonas aeruginosa; experiment: Antibacterial activity against Pseudomonas aeruginosa ATCC 9027 after 24 hrs; format: functional, organism-based
[10] = tested on: Bacillus subtilis; experiment: Antibacterial activity against Bacillus subtilis ATCC 6633 after 24 hrs; format: functional
[11] = tested on: Candida albicans; experiment: Antifungal activity against Candida albicans ATCC 10231 after 24 hrs; format: functional
[12] = tested on: Radical scavenging activity; experiment: Antioxidant activity assessed as DPPH radical scavenging activity at 80 uM; format: functional
How it was run: (§2)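 DPPH radical scavenging per Blois; compounds 10–80 µM in methanol (some runs 10–200 µM, values reported at 80 µM). Absorbance at 517 nm; scavenging % = (A517 control − A517 sample)/A517 control × 100. Alpha tocopherol as control. Means ± SD of three parallel measurements.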

[13] = tested on: Liver microsomes; experiment: Antioxidant activity in Wistar rat liver microsomes assessed as reduction of lipid peroxidase activity by TBA assay; format: functional; design: concentration or dose not given beside the values; settings: Microsome
How it was run: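 TBA assay of lipid peroxidation in liver microsomes isolated from three Wistar rats, following Raj et al.; reduced lipid peroxidase activity taken as antioxidant activity, expressed as %.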

[14] = Metal chelating activity of the compound assessed as ratio of Fe2+ concentration to compound concentration; format: functional
How it was run: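 Fe3+ reducing activity by modified ferrozine method; [Fe2+] calculated from extinction coefficient 27,900 M-1cm-1 of Fe(ferrozine)2+ complex, expressed as µM Fe2+ per µM compound. Means ± SD of three parallel measurements.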

[15] = tested on: Escherichia coli; experiment: Antibacterial activity against Escherichia coli ATCC 3509 at 50 mg/ml after 24 hrs by disc diffusion method; format: functional; settings: ATCC 3509, 24 h, read-out: DIZ
How it was run: (§3)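 Disc diffusion on LB agar seeded at 10^6 cells/mL. 6 mm discs are saturated with 50 µL compound solution in DMSO or methanol and incubated at 37 °C for 24 h. Inhibition zones of 7 mm or more are counted as susceptible. Solvent discs are run, with streptomycine discs (10 mg/mL) as positive control.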

[16] = tested on: Staphylococcus aureus; experiment: Antibacterial activity against Staphylococcus aureus ATCC 6538 at 50 mg/ml after 24 hrs by disc diffusion method; format: functional; settings: ATCC 6538, 24 h, read-out: DIZ; how it was run: as §3
[17] = tested on: Radical scavenging activity; experiment: Antioxidant activity assessed as DPPH radical scavenging activity at 10 to 80 uM; format: functional; how it was run: as §2
[18] = tested on: Bacillus subtilis; experiment: Antibacterial activity against Bacillus subtilis ATCC 6633 at 50 mg/ml after 24 hrs by disc diffusion method; format: functional, organism-based
How it was run: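 Disc diffusion on LB agar plates inoculated with 10^6 cells/mL. 6 mm filter discs saturated with 50 µL of compound solution (10–100 mg/mL in DMSO or methanol), placed on plates and incubated at 37 °C for 24 h. Inhibition zone diameter read; zones of 7 mm or more scored as susceptible. Solvent discs tested; gentamicine disc (10 mg/mL) as positive control.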

[19] = tested on: Radical scavenging activity; experiment: Antioxidant activity assessed as DPPH radical scavenging activity at 11 to 1000 uM; format: functional
How it was run: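 DPPH scavenging in methanol, read as loss of absorbance at 517 nm, value obtained over 1000–11 µM compound; % = (A517 control − A517 sample)/A517 control × 100. Alpha tocopherol control; three parallel measurements, means ± SD.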

| Molecule | diameter of the inhibition zone (DIZ) [1] | MIC [2] | MIC [3] | diameter of the inhibition zone (DIZ) [4] | diameter of the inhibition zone (DIZ) [5] | diameter of the inhibition zone (DIZ) [6] | diameter of the inhibition zone (DIZ) [7] | MIC [9] | MIC [10] | MIC ([11]; ATCC 10231, 24 h) [µg/mL] | Activity [13] | Ratio [14] | MIC [11] | MIC ([2]; ATCC 6538, 24 h) [µg/mL] | MIC ([3]; ATCC 3509, 24 h) [µg/mL] | Activity [17] | MIC ([10]; ATCC 6633, 24 h) [µg/mL] | further results |
| --- | --- | --- | --- | --- | --- | --- | --- | --- | --- | --- | --- | --- | --- | --- | --- | --- | --- | --- |
| CC1=CC(c2cccs2)OC1=O (racemic) | 7.5 mm | inactive | inactive | inactive | inactive | inactive | inactive | inactive | inactive | 25 (≈ 139 µM) | – | – | – | – | – | – | – | Activity [8]: 93.3% |
| O=C1C=CCC(c2ccco2)O1 (racemic) | inactive | inactive | inactive | inactive | inactive | inactive | inactive | inactive | inactive | – | 24.5% | 0 | inactive | – | – | – | – | Activity [12]: 38.1% |
| O=C1C=CC[C@@H](c2ccco2)O1 | inactive | inactive | inactive | inactive | inactive | inactive | inactive | inactive | inactive | – | 7.45% | 0 | inactive | – | – | – | – | Activity [12]: 38% |
| CN[C@@H]1[C@H](O[C@H]2[C@H](O[C@H]3[C@H](O)[C@@H](O)[C@H](N=C(N)N)[C@@H](O)[C@@H]3N=C(N)N)O[C@@H](C)[C@]2(O)C=O)O[C@@H](CO)[C@H](O)[C@H]1O [STREPTOMYCIN] | – | – | – | – | – | – | – | – | – | – | – | – | – | – | – | – | – | zone of inhibition at 50000 µg/mL [15]: 18 mm; zone of inhibition at 50000 µg/mL [16]: 15 mm |
| CC1=CC[C@@H](c2cccs2)OC1=O | 9 mm | – | – | 11 mm | 7 mm | inactive | 8 mm | inactive | – | 25 (≈ 129 µM) | inactive | – | – | 25 (≈ 129 µM) | 25 (≈ 129 µM) | inactive | 25 (≈ 129 µM) | – |
| O=C1C=CC(c2cccs2)O1 (racemic) | 9 mm | inactive | inactive | inactive | inactive | inactive | inactive | inactive | inactive | 100 (≈ 602 µM) | 58.8% | 0.44 | – | – | – | inactive | – | – |
| O=C1C=CC[C@H](c2ccco2)O1 | inactive | inactive | inactive | inactive | inactive | inactive | inactive | inactive | inactive | – | 9% | 0.0092 | inactive | – | – | inactive | – | – |
| GENTAMICIN | – | – | – | – | – | – | – | – | – | – | – | – | – | – | – | – | – | inhibition zone (IZ) [18]: 17 mm |
| Cc1c(C)c2c(c(C)c1O)CC[C@@](C)(CCC[C@H](C)CCC[C@H](C)CCCC(C)C)O2 | – | – | – | – | – | – | – | – | – | – | – | – | – | – | – | 66.2% | – | – |
| O=C1C=CC[C@H](c2cccs2)O1 | 7 mm | – | – | 7 mm | 8.5 mm | inactive | 7 mm | inactive | – | 40 (≈ 222 µM) | inactive | 0.04 | – | 40 (≈ 222 µM) | 50 (≈ 277 µM) | inactive | 50 (≈ 277 µM) | – |
| CC1=CC[C@H](c2cccs2)OC1=O | 9 mm | – | – | 7 mm | 10 mm | inactive | 9 mm | inactive | – | 25 (≈ 129 µM) | inactive | – | – | 25 (≈ 129 µM) | 25 (≈ 129 µM) | inactive | 25 (≈ 129 µM) | – |
| CC1=C[C@@H](c2cccs2)OC1=O | inactive | inactive | – | inactive | inactive | inactive | 9.5 mm | inactive | inactive | – | – | – | inactive | – | 25 (≈ 139 µM) | – | – | Activity [8]: 50.6% |
| O=C1C=CCC(c2cccs2)O1 (racemic) | 9 mm | – | – | 8.5 mm | 8.5 mm | inactive | 8.5 mm | inactive | – | 25 (≈ 139 µM) | – | – | – | 30 (≈ 166 µM) | 20 (≈ 111 µM) | – | 10 (≈ 55.5 µM) | – |
| O=C1C=CC[C@@H](c2cccs2)O1 | 7 mm | – | – | 8.5 mm | 7 mm | inactive | 8.5 mm | inactive | – | 30 (≈ 166 µM) | inactive | 0 | – | 50 (≈ 277 µM) | 30 (≈ 166 µM) | 14% | 20 (≈ 111 µM) | – |
| CC1=CCC(c2cccs2)OC1=O (racemic) | 12 mm | – | – | inactive | 7.5 mm | inactive | 8 mm | inactive | inactive | 25 (≈ 129 µM) | – | – | – | 25 (≈ 129 µM) | 12 (≈ 61.8 µM) | – | – | Activity [19]: 7.11% |
| O=C1C=C[C@@H](c2cccs2)O1 | inactive | inactive | inactive | inactive | inactive | inactive | inactive | inactive | inactive | – | 54.7% | 0.015 | inactive | – | – | inactive | – | – |
